Measurements published in ChEMBL document CHEMBL4184325, “Discovery of 4,7-Diamino-5-(4-phenoxyphenyl)-6-methylene-pyrimido[5,4- b]pyrrolizines as Novel Bruton's Tyrosine Kinase Inhibitors” (J Med Chem, 2018).
Activity calls are given as the source filed them. No cut-off for these calls is given here.

Key:
Ramos = assay: Antiproliferative activity against human Ramos cells after 72 hrs by MTT assay; type: functional, cell-based
How it was run: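 Cells grown in RPMI-1640 with FBS at 37 °C, 5% CO2. Seeded and grown 2 h, then treated with various concentrations in PBS solution, each in triplicate, and cultured a further 72 h. Viability read by MTT. IC50 from the Logit method, given as mean ± SD of three independent determinations.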

[1] = target: Receptor tyrosine-protein kinase erbB-2 (Homo sapiens, UniProt P04626); assay: Inhibition of recombinant human ErbB2 using Poly(Glu, Tyr) 4:1 as substrate after 1 hr by ELISA
How it was run: (§1)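 Kinase activity was measured by ELISA on wells precoated with 20 µg/mL poly(Glu,Tyr) 4:1. Enzyme was incubated with compound in 50 mM HEPES pH 7.4, 20 mM MgCl2, 0.1 mM MnCl2, 0.2 mM Na3VO4, 1 mM DTT with 5 µM ATP at 37 °C for 1 h. Phosphotyrosine was detected with PY99 antibody, HRP secondary and OPD, read at A492. IC50 is the mean of duplicates.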

[2] = target: Platelet-derived growth factor receptor beta (Homo sapiens, UniProt P09619); assay: Inhibition of recombinant human PDGFR-beta using Poly(Glu, Tyr) 4:1 as substrate after 1 hr by ELISA
[3] = Drug metabolism in rat liver microsomes assessed as (S)-4-(4-(4,7-diamino-6-methylene-7,8-dihydro-6H-pyrimido[5,4-b]pyrrolizin-5-yl)phenoxy)phenol formation after 3 hrs; type: ADME, microsome
Rattus norvegicus = assay: AUC (0 to infinity) in rat at 3 mg/kg, po; type: ADME, organism-based; set-up: dose 3 mg/kg, time infinity, route oral; conditions: in vivo
How it was run: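 Rats dosed orally at 3 mg/kg; vehicle DMSO, Tween 80, normal saline; values are the average of three determinations.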

[4] = Drug metabolism in mouse liver microsomes assessed as (S)-N-(4-amino-5-(4-(4-hydroxyphenoxy)phenyl)-6-methylene-7,8-dihydro-6H-pyrimido[5,4-b]pyrrolizin-7-yl)acrylamide formation after 3 hrs; type: ADME, microsome
TMD8 [5] = assay: Cell cycle arrest in human TMD8 cells assessed as accumulation at G1 phase at 10 nM after 48 hrs by propidium iodide staining-based flow cytometric method (reference value: 51.33%); type: functional
TMD8 [6] = assay: Induction of apoptosis in human TMD8 cells after 72 hrs by Annexin-FITC/propidium iodide staining-based flow cytometric method; type: functional, cell-based
[7] = Drug metabolism in mouse liver microsomes assessed as N-((S)-4-amino-6-methylene-5-(4-phenoxyphenyl)-7,8-dihydro-6H-pyrimido[5,4-b]pyrrolizin-7-yl)-2,3-dihydroxypropanamide formation after 3 hrs; type: ADME, microsome
Mus musculus = assay: In vivo inhibition of BTK in human TMD8 cells xenografted in CB17 SCID nude mouse assessed as decrease in PLCgamma2 phosphorylation at Y759 at 15 mg/kg, […] by Western blot method; type: functional, organism-based
[8] = Drug metabolism in rat liver microsomes assessed as (S)-N-(4-amino-5-(4-(4-hydroxyphenoxy)phenyl)-6-methylene-7,8-dihydro-6H-pyrimido[5,4-b]pyrrolizin-7-yl)acrylamide formation after 3 hrs; type: ADME, microsome
Ephrin type-A receptor 2 = Ephrin type-A receptor 2 (Homo sapiens, UniProt P29317); assay: Inhibition of recombinant human EPHA2 using Poly(Glu, Tyr) 4:1 as substrate after 1 hr by ELISA
TMD8 [9] = assay: Cell cycle arrest in human TMD8 cells assessed as accumulation at S phase at 10 nM after 48 hrs by propidium iodide staining-based flow cytometric method (reference value: 34.15%); type: functional
[10] = Drug metabolism in rat liver microsomes assessed as N-((S)-4-amino-6-methylene-5-(4-phenoxyphenyl)-7,8-dihydro-6H-pyrimido[5,4-b]pyrrolizin-7-yl)-2,3-dihydroxypropanamide formation after 3 hrs; type: ADME, microsome
TMD8 [11] = assay: Induction of apoptosis in human TMD8 cells assessed as late apoptotic cells at 1000 nM after 72 hrs by Annexin-FITC/propidium iodide staining-based flow cytometric method (reference value: 3.2%); type: functional
[12] = Drug metabolism in human liver microsomes assessed as N-((S)-4-amino-6-methylene-5-(4-phenoxyphenyl)-7,8-dihydro-6H-pyrimido[5,4-b]pyrrolizin-7-yl)-2,3-dihydroxypropanamide formation after 3 hrs; type: ADME, microsome
[13] = Drug metabolism in mouse liver microsomes assessed as (S)-4-(4-(4,7-diamino-6-methylene-7,8-dihydro-6H-pyrimido[5,4-b]pyrrolizin-5-yl)phenoxy)phenol formation after 3 hrs; type: ADME, microsome
[14] = target: T1, Tyrosine-protein kinase ITK/TSK (Homo sapiens, UniProt Q08881); assay: Inhibition of recombinant human ITK using Poly(Glu, Tyr) 4:1 as substrate after 1 hr by ELISA; how it was run: as §1
T1 sequence (Q08881 whole entry): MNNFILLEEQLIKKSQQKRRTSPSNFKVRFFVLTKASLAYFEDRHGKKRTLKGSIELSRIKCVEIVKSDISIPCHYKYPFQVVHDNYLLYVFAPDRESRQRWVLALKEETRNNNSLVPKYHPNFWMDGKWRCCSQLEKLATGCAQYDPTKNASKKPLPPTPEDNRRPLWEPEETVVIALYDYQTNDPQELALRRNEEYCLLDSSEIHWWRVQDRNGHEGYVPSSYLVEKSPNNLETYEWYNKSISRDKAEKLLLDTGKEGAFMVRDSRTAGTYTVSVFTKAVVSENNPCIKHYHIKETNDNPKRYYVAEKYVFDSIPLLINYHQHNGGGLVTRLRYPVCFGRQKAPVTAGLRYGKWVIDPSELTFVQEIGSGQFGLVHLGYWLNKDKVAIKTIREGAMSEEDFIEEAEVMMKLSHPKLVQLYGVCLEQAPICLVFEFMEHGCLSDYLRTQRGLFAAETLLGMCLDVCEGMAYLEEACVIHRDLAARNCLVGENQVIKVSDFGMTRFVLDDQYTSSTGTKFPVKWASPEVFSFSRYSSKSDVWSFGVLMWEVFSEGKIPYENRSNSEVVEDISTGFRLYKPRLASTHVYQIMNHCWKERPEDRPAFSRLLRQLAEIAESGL

[15] = target: Receptor tyrosine-protein kinase erbB-4 (Homo sapiens, UniProt Q15303); assay: Inhibition of recombinant human ErbB4 using Poly(Glu, Tyr) 4:1 as substrate after 1 hr by ELISA; how it was run: as §1
Sequence of Receptor tyrosine-protein kinase erbB-4 (Q15303 whole entry): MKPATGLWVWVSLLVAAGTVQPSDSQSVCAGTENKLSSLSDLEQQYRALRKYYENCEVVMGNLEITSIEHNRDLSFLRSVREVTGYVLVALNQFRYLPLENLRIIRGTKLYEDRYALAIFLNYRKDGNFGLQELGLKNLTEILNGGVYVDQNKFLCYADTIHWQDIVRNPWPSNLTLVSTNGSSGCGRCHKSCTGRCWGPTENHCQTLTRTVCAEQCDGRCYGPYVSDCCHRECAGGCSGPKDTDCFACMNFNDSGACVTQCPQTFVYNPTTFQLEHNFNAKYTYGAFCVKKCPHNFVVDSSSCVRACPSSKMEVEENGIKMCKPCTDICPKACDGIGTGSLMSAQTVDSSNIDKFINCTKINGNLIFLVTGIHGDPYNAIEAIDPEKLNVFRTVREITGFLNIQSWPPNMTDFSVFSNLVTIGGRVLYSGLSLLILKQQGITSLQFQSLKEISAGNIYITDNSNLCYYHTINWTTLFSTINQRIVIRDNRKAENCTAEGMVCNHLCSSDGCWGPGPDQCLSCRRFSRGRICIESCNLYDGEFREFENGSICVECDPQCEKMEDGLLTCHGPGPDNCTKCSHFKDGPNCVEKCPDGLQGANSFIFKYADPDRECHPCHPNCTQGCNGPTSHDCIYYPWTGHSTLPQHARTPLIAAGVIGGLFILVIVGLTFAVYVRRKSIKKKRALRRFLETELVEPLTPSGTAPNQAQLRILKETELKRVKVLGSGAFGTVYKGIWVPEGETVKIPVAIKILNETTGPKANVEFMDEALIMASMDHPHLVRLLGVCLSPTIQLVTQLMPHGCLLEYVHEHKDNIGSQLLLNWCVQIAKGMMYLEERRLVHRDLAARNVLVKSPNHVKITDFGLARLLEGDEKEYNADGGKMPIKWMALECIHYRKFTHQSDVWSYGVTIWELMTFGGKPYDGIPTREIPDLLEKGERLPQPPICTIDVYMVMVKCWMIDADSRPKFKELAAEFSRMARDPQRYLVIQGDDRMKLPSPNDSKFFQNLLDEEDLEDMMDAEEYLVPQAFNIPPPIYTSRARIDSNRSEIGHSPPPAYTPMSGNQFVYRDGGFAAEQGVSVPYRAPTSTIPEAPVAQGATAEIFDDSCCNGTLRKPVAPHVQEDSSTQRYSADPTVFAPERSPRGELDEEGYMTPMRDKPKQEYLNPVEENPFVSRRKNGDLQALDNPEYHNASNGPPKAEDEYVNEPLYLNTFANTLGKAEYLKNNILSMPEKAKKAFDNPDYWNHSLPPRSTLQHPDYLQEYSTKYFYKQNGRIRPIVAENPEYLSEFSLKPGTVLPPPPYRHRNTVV

Sequence of Receptor tyrosine-protein kinase erbB-2 (P04626 whole entry): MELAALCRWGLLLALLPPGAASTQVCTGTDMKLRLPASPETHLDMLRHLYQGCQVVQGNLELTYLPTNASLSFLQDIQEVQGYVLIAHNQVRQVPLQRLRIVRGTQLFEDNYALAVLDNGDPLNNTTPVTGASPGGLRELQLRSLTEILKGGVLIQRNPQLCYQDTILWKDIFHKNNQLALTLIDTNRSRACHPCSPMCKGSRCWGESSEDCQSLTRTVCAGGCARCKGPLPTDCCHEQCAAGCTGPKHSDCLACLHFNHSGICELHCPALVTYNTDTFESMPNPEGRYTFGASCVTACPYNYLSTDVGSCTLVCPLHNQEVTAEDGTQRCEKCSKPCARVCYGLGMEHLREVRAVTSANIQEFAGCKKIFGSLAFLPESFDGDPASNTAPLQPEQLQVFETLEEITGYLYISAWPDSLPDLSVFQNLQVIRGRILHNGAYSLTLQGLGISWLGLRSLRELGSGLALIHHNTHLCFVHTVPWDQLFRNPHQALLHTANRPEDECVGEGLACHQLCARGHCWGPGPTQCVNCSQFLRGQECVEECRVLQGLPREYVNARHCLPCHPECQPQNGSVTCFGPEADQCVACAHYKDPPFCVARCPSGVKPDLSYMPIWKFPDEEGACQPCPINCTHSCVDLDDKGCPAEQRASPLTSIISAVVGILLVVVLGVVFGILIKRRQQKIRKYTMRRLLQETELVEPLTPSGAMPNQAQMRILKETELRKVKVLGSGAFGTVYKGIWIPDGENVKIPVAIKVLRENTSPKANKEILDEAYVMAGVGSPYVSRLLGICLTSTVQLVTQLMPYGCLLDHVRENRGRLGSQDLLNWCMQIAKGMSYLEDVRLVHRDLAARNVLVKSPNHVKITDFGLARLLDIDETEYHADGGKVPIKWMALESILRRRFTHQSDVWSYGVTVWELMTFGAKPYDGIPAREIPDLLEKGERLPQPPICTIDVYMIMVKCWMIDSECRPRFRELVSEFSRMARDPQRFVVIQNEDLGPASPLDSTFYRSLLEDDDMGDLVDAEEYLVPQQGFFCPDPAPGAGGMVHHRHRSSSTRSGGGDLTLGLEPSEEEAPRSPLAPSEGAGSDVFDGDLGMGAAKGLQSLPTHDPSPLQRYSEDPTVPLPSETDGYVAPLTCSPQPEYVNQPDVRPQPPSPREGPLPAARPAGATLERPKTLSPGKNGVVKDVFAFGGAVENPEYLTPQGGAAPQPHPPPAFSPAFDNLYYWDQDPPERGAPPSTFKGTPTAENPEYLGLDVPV
Sequence of Platelet-derived growth factor receptor beta (P09619 whole entry): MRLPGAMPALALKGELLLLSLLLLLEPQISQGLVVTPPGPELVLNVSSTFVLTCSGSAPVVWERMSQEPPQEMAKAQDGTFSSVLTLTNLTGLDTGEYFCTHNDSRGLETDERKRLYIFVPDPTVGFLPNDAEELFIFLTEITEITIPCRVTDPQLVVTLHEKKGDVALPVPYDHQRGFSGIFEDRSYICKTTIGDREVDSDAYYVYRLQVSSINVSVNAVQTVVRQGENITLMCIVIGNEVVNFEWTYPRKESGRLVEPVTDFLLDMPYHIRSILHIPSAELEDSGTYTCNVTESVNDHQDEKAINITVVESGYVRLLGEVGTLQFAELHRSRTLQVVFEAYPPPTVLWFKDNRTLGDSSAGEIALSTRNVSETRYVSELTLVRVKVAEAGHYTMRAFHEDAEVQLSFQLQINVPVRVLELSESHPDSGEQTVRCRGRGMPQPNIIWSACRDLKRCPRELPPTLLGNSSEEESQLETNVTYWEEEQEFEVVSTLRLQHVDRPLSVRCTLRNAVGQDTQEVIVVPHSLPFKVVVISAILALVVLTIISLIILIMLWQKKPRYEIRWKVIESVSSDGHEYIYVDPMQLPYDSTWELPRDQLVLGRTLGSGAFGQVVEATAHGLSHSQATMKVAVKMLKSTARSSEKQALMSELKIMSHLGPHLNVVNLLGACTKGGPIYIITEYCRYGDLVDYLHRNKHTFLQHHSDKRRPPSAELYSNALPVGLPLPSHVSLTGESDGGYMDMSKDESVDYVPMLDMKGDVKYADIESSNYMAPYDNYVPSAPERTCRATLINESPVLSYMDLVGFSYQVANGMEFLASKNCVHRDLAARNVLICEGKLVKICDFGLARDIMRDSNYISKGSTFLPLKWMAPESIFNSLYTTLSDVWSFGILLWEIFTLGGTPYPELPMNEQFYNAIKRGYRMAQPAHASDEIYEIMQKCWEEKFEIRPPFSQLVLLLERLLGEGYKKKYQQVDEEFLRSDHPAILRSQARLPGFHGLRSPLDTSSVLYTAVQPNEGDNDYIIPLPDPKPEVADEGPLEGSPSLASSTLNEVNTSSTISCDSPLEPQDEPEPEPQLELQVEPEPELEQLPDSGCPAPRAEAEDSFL
Sequence of Ephrin type-A receptor 2 (P29317 whole entry): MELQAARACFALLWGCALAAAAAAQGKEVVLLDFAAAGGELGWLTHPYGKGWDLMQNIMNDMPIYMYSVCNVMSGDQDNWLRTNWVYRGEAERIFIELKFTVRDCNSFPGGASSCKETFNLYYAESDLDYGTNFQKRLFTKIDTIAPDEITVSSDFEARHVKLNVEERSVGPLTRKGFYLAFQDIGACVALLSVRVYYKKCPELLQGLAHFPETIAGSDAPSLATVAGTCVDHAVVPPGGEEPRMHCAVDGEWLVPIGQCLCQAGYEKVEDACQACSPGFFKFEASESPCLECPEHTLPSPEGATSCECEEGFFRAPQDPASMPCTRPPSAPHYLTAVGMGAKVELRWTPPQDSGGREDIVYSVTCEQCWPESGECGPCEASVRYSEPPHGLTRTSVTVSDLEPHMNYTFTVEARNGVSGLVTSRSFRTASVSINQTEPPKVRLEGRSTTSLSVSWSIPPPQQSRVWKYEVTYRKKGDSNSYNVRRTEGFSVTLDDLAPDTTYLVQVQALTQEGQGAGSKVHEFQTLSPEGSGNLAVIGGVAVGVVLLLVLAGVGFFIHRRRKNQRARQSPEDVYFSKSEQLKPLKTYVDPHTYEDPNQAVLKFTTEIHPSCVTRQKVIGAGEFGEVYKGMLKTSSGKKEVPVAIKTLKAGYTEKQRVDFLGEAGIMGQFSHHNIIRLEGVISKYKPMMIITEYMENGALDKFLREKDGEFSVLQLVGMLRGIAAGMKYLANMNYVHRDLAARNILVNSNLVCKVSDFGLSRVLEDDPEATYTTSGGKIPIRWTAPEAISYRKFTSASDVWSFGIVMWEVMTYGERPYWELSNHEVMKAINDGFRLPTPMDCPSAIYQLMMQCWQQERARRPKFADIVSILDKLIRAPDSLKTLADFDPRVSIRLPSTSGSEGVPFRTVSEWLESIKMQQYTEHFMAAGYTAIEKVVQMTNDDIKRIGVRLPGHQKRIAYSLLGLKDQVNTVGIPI

## C=CC(=O)N[C@@H]1Cn2c(c(-c3ccc(Oc4ccccc4)cc3)c3c(N)ncnc32)C1=C
Ramos
  IC50: 5030 nM
[1]
  IC50: 23.2 nM
[2]
  IC50: 215 nM
[3]
  Drug metabolism: Metabolite_Detected
Rattus norvegicus
  AUC: 211 ng·h/mL
[4]
  Drug metabolism: Metabolite_Detected
TMD8 [5]
  Activity: 76.32%
TMD8 [6]
  Activity: Dose-dependent effect
[7]
  Drug metabolism: Metabolite_Detected
Mus musculus
  inhibition: Active
[8]
  Drug metabolism: Metabolite_Detected
Ephrin type-A receptor 2
  IC50: > 1000 nM
TMD8 [9]
  Activity: 12.56%
[10]
  Drug metabolism: Metabolite_Detected
TMD8 [11]
  Activity: 27.9%
[12]
  Drug metabolism: Metabolite_Detected
[13]
  Drug metabolism: Metabolite_Detected
[14]
  IC50: 15.1 nM
[15]
  IC50: 0.6 nM
